In PubChem BioAssay AID623986 (Vanderbilt High Throughput Screening Facility, 2012) one finds outcome data, which are given here for one compound.

For this assay, the target named is Potassium voltage-gated channel subfamily KQT member 4 (Homo sapiens) (UniProt P56696). Put plainly: Kv7.4 channel modulation by thallium flux, dose response, selectivity assay for GIRK activator project, cell-based, human, concentration-response (AID 623986). Put shortly:
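material = T-REx-293 cells stably expressing human Kv7.4 potassium channel | read-out basis = baseline-corrected slope, % of vehicle | control set = XE-991-blocked wells as baseline, vehicle wells as reference | repeats = triplicate wells, four-parameter logistic concentration-response fits | measured by = FluoZin-2 thallium flux fluorescence | incubation = 4 min compound pretreatment before thallium stimulus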

Activity calls are given as the source filed them. The rule behind the calls is not given here.

Sequence of Potassium voltage-gated channel subfamily KQT member 4 (Homo sapiens) (P56696 whole entry, looked up): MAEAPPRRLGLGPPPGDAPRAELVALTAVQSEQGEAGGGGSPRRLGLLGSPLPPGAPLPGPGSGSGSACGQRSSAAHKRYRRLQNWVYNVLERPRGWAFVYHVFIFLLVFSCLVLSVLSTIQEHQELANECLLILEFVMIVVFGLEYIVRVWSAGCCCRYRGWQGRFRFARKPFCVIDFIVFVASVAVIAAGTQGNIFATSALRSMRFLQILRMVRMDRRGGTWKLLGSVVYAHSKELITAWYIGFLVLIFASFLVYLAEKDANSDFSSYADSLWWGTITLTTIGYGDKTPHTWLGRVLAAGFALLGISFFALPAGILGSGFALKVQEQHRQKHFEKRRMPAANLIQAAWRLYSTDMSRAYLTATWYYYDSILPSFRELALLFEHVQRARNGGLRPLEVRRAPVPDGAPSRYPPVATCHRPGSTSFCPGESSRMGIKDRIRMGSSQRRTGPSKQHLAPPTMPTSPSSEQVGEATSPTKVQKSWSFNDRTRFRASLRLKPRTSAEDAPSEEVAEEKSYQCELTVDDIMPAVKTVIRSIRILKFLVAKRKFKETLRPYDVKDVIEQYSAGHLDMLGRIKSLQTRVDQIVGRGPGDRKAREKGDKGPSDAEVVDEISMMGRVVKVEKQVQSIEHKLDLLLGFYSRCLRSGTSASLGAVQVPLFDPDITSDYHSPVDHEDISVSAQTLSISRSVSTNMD

On to `Cc1cc(NC(=O)Nc2ccc(F)c(F)c2)n(-c2ccccc2)n1`, for which the outcome was inactive.
